Here are results for 4 molecules from PMC8341375 (RSC Chemical Biology, 2021).

Series [1] has as its target T1, aromatase (CYP19) (Homo sapiens, UniProt P11511).
T1 sequence (P11511 1-503): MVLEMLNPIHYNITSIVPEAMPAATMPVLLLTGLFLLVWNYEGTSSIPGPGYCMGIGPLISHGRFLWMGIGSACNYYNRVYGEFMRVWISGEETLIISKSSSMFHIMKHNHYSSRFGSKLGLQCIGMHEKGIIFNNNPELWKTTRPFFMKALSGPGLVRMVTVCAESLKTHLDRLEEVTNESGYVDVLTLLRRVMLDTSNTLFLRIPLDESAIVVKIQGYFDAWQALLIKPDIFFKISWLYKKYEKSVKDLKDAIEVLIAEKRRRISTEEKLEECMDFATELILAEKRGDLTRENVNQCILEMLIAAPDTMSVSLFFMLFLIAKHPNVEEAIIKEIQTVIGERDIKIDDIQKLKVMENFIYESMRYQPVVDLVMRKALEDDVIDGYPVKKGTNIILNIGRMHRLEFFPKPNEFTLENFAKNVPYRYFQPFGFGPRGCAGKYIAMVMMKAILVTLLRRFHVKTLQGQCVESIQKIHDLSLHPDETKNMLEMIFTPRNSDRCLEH
The following applies: noncompetitive AI; cited from earlier work.

The target of series [2] is T1, aromatase (CYP19). As to the kind of experiment: CYP19/MFC aromatase inhibition assay. The following applies: for Fractional activity at saturation / Hill slope: dose-response fit, 7.5 nM P450, 25 μM MFC; for Hill slope: AR19 fixed to 1. Format: biochemical.
Another series has as its system recombinant CYP19. Description: Soret shifts by absorption spectroscopy. It counts as binding. Conditions: titration of up to 100 μM, 2 μM ASD. In outline:
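Purified recombinant CYP19 (from codon-optimized CYP19A1 cDNA in pCW) at 2–3 μM in 100 mM potassium phosphate, pH 7.4. Test compound titrated (6–36 μM, then 100 μM) with ACN kept ≤3%, with or without 2 μM androstenedione. UV-Vis absorption scans after 10 min at 25 °C. Adducts were dithionite-reduced and exposed to CO in some runs.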

In the next series the target is T2, CYP19 (Homo sapiens, UniProt P11511).
T2 sequence (P11511 1-503): T1 sequence (P11511 1-503)
Description: AR11 and AR13 steady-state kinetics assay. It counts as biochemical. Conditions: nonlinear regression, no inhibitor.

Substrate in series [3]: COc1ccc2c(C(F)(F)F)cc(=O)oc2c1
Description: AR11 and AR13 steady-state kinetics assay. Conditions: other: nonlinear regression, no inhibitor; pH 7.4; 37.0 °C. It counts as biochemical.

With `CC/C(=C(\c1ccc(O)cc1)c1ccc(OCCNC)cc1)c1ccccc1` [Endoxifen, endoxifen], the Ki (commonly the dissociation constant of the complex between target and ligand, obtained from inhibition or displacement) on aromatase (CYP19) [1] is 4 µM. In addition, on aromatase (CYP19) [2] (IC50, 7.5 nM P450, 25 μM MFC, 4-parameter logistic model (AR19: 3-parameter, Hill 1), ± SEM), the IC50 (as a rule, the midpoint of a concentration-inhibition curve) amounted to 30.9 ± 3.1 µM. At aromatase (CYP19) [2], the “Fractional activity at saturation” value is on record as 0.02 ± 0.02 and the Hill slope – broadly, a measure of the steepness of the concentration-response curve – is on record as 2.27 ± 0.41. The molecule also had a Hill slope at aromatase (CYP19) [2] (listed as endoxifen) of 2. Moreover, in the series on recombinant CYP19, the “Soret peak shift from 395 nm in the CYP19 ASD-bound state” value is “did not induce a Soret peak shift”.

In the case of `COc1ccc2c(C(F)(F)F)cc(=O)oc2c1` [MFC, 7-methoxy-4-(trifluoromethyl)coumarin], the “substrate Vmax” value on CYP19 is given as 0.731 pmol HFC min^−1 pmol^−1 P450.

On to `CC(=O)N1CCN(c2ccc(OCC3COC(Cn4ccnc4)(c4ccc(Cl)cc4Cl)O3)cc2)CC1` (stereo not shown) [Ketoconazole, ketoconazole], for which, at aromatase (CYP19) [2], the “Fractional activity at saturation” value came out at 0.03 ± 0.01 and the Hill slope was found to be 1.12 ± 0.07.

B1: CYP19 (Homo sapiens) (protein)
chain: T1 sequence (P11511 1-503)
In the case of B1, the Km (in general, the substrate concentration at which the rate is half of its maximum) in series [3] turned out to be 28.48 µM.
